The structures appear in SMILES notation. pIC50: −log10 of the molar value.

One assay concerns Pneumocystis carinii. Briefly: Antipneumocystis activity against Pneumocystis carinii assessed as reduction of ATP level after 72 hrs by bioluminescent assay. It counts as functional, organism-based. The method, boiled down:
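P. carinii from corticosteroid-immunosuppressed male CD rat lungs (methylprednisolone 20 mg/kg weekly, inoculated intratracheally or intranasally), cryopreserved, thawed at 37°C, 5 × 10^7 nuclei/ml in RPMI-1640 with 20% calf serum; 5% CO2, 37 °C. Screened at 100 µg/ml; titrated if ATP fell ≥50%. ATPlite luciferin-luciferase luminescence at 72 h; triplicate wells, 3 assays, two batches; IC50 by linear regression of % ATP decrease vs log concentration.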

In a further assay the test system is A549. The assay is described as follows: Cytotoxicity against human A549 cells. It counts as cell-based.
The nature of assay [1]: Cytotoxicity against rat L2 cells. It counts as cell-based.

Regarding `COc1cc(C(=N)N)cc(OC)c1OCCN(CCOc1c(OC)cc(C(=N)N)cc1OC)S(=O)(=O)c1ccc(N)cc1.Cl.Cl`, in the assay on Pneumocystis carinii, the pIC50 (in general, the IC50 on a negative log10 scale, so that one unit is a factor of ten) is 5.38. In addition, the IC50 (with A549; in assay [1]) was more than 100 µg/mL throughout.

For the compound `COc1cc(C(=N)N)ccc1OCCN(C)CCOc1ccc(C(=N)N)cc1OC.Cl.Cl`, in the assay with Pneumocystis carinii, the pIC50 is 5.47. For the same compound, the IC50 (in the assay with A549; in assay [1]) was more than 100 µg/mL each time.

In the case of `CN(CCCCCN(C)c1ccc(C(=N)N)cc1)c1ccc(C(=N)N)cc1.Cl.Cl`, the pIC50 in the assay on Pneumocystis carinii was 5.70. Besides, the IC50 – broadly, the midpoint of a concentration-inhibition curve – with A549 was more than 100 µg/mL; in assay [1], 47.1 µg/mL.

For `CN(CCOc1ccc(C(=N)N)cc1)CCOc1ccc(C(=N)N)cc1.Cl.Cl`, the pIC50 in the assay with Pneumocystis carinii was 5.76. Besides, the IC50 (with A549; in assay [1]) was more than 100 µg/mL each time.

Consider `COc1cc(C(=N)N)cc(OC)c1OCCN(CCOc1c(OC)cc(C(=N)N)cc1OC)S(=O)(=O)c1ccccc1.Cl.Cl`, for which the negative-log IC50 (pIC50) in the assay with Pneumocystis carinii was 5.36. Besides, the concentration for half-maximal inhibition (IC50) (with A549; in assay [1]) was more than 100 µg/mL throughout.

Consider `COc1cc(C(=N)N)ccc1OCCN(CCOc1ccc(C(=N)N)cc1OC)S(=O)(=O)c1ccccc1.Cl.Cl`, for which the pIC50 in the assay with Pneumocystis carinii is 5.58. For the same compound, the half-maximal inhibitory concentration (IC50) (in the assay with A549; in assay [1]) was more than 100 µg/mL each time.

For `Cl.Cl.N=C(N)c1ccc(OCCSCCOc2ccc(C(=N)N)cc2)cc1`, the pIC50 in the assay on Pneumocystis carinii was 5.93. In addition, the IC50 (in the assay on A549; in assay [1]) was more than 100 µg/mL throughout.

With `COc1cc(C(=N)N)cc(OC)c1OCCOCCOc1c(OC)cc(C(=N)N)cc1OC.Cl.Cl`, the pIC50 with Pneumocystis carinii is 4.89. Besides, the IC50 (in the assay with A549; in assay [1]) was more than 100 µg/mL each time.

For `COc1cc(C(=N)N)ccc1OCCN(CCOc1ccc(C(=N)N)cc1OC)S(=O)(=O)c1ccc(NC(C)=O)cc1.Cl.Cl`, the pIC50 in the assay with Pneumocystis carinii was 5.43. For the same compound, the IC50 (with A549; in assay [1]) was more than 100 µg/mL throughout.

`Cl.Cl.N=C(N)c1ccc(C(=O)NCCCNC(=O)c2ccc(C(=N)N)cc2)cc1`: the pIC50 in the assay on Pneumocystis carinii is 5.52. Moreover, the IC50 (in the assay on A549; in assay [1]) was more than 100 µg/mL in each case.

On to `Cl.Cl.N=C(N)c1ccc(NCCOCCNc2ccc(C(=N)N)cc2)cc1`, for which the negative-log IC50 (pIC50) in the assay on Pneumocystis carinii was 5.95. Also, the IC50 was more than 100 µg/mL with A549 and 36.9 µg/mL in assay [1].

Consider `Cl.Cl.N=C(N)c1ccc(C(=O)NCCCCCCNC(=O)c2ccc(C(=N)N)cc2)cc1`, for which, in the assay with Pneumocystis carinii, the pIC50 was 5.04. Moreover, the IC50 (with A549; in assay [1]) was more than 100 µg/mL each time.

Regarding `COc1cc(C(=N)N)ccc1OCCOCCOc1ccc(C(=N)N)cc1OC.Cl.Cl`, the negative logarithm of the IC50 (pIC50) with Pneumocystis carinii was 5.38. The IC50 (with A549; in assay [1]) was more than 100 µg/mL throughout.

On to `Cl.Cl.N=C(N)c1ccc(C(=O)NCCCCCNC(=O)c2ccc(C(=N)N)cc2)cc1`, for which the negative-log IC50 (pIC50) in the assay on Pneumocystis carinii is 4.84. The IC50 (with A549; in assay [1]) was more than 100 µg/mL each time.

Turning to `COc1cc(C(=N)N)cc(OC)c1OCCCCCOc1c(OC)cc(C(=N)N)cc1OC.Cl.Cl`, the pIC50 with Pneumocystis carinii is 5.52. Besides, the IC50 was more than 100 µg/mL in the assay with A549 and 17.8 µg/mL in assay [1].

Take `COc1cc(C(=N)N)cc(OC)c1OCCN(C)CCOc1c(OC)cc(C(=N)N)cc1OC.Cl.Cl`: in the assay on Pneumocystis carinii, the pIC50 is 5.20. Further, the IC50 (in the assay on A549; in assay [1]) was more than 100 µg/mL in each case.

As to `Cl.Cl.N=C(N)c1ccc(OCCOCCOc2ccc(C(=N)N)cc2)cc1`, the pIC50 with Pneumocystis carinii was 5.67. Further, the IC50 (with A549; in assay [1]) was more than 100 µg/mL each time.

Turning to `Cl.Cl.N=C(N)c1ccc(OCCN(CCOc2ccc(C(=N)N)cc2)S(=O)(=O)c2ccccc2)cc1`, the pIC50 in the assay on Pneumocystis carinii was 5.88. Further, the IC50 (in the assay with A549; in assay [1]) was more than 100 µg/mL throughout.

As to `Cl.Cl.N=C(N)c1ccc(C(=O)NCCCCNC(=O)c2ccc(C(=N)N)cc2)cc1`, the pIC50 with Pneumocystis carinii is 5.45. Further, the concentration for half-maximal inhibition (IC50) (in the assay with A549; in assay [1]) was more than 100 µg/mL throughout.

The record behind these values is ChEMBL document CHEMBL1932958, “Analogs of pentamidine as potential anti-Pneumocystis chemotherapeutics” (Eur J Med Chem, 2012).
